Rows were chosen to be rich in hits. Some 2.1% of all compounds tested hit in one or more screens of this group.
EP2 mod: EP2 receptor modulators, cAMP readout, primary screen, cell-based, HTRF cAMP, PGE2 stimulation; Prostaglandin E2 receptor EP2 subtype (Homo sapiens), P43116; EP2-expressing cells, cAMP HTRF FRET, PGE2 co-stimulation; induction, % at 25 µM; hit rate 0.83% among 260,000; AID 940, 2007;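 active means compounds whose cAMP rise, as percent of the full-agonist control response, exceeds 60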;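 further: rat C6 glioma line stably carrying human EP2 under a CMV promoter; the protocol text gives 20 µM as final concentration; 100% = response of wells given 1 µM PGE2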
hK5 inh: human KLK5 protease inhibitors, primary screen, biochemical, 1536-well; recombinant hK5, fluorogenic AMC substrate cleavage; inhibition, % at 5 µM; hit rate 0.59% among 210,000;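 active means inhibition of 40% or more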;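 further: 0% = enzyme controls without compound and 100% = no-enzyme blanks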
Target sequence (Q9Y337 67-293 limits assumed): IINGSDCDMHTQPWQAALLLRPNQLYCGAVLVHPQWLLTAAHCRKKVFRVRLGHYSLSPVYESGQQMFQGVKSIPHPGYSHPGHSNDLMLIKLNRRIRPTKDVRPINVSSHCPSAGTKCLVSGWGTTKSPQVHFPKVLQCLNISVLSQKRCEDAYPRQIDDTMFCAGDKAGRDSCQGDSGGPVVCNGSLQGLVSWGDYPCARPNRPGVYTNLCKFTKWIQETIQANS
FXIa inh: human FXIa protease inhibitors, primary screen, biochemical, 1536-well | Coagulation factor XI (Homo sapiens), P03951 | purified FXIa, Boc-Glu-Ala-Arg-AMC fluorogenic substrate | inhibition, % at 5 µM | hit rate 0.14% among 220,000 | AID 798, 2007;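 active means inhibition of at least 40%; inactive means inhibition below 40%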;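 further: fluorescence of freed AMC excited at 355 nm; 0% = enzyme without compound and 100% = no enzyme blank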
FXIIa inh 1536: human FXIIa protease inhibitors, primary screen, biochemical, 1536-well | purified FXIIa, Boc-QGR-AMC fluorogenic substrate, 2 h | inhibition, % at 5 µM | hit rate 0.3% among 220,000; in the data active means inhibition above about 40%;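 further: 0% = enzyme with no compound and 100% = blank without enzyme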
Thrombin inh: human alpha-thrombin inhibitors, primary screen, counter-screen for coagulation protease inhibitor project, biochemical, 1536-well, fluorogenic AMC substrate. inhibition, % at 5 µM. hit rate 0.26% among 220,000. Boc-VPR-AMC fluorogenic substrate cleavage. Prothrombin (Homo sapiens), P00734. AID 1046, 2008;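 active means inhibition at or above 40%; inactive means inhibition below 40%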;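 further: 0% = enzyme with no compound and 100% = wells without enzyme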
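System: human alpha-thrombin protein; Compound dosing: one concentration per compound, 5 µM, with 0.2% DMSO; Timing: reaction at room temperature; Technique: AMC fluorescence, 355/460 nm; Controls: enzyme without compound as high, wells lacking enzyme as low.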
EP2 antag: human EP2 receptor antagonists, primary screen, TR-FRET cAMP, C6 glioma cells; hit rate 0.52% among 260,000; C6 glioma cells expressing human EP2; cells stimulated with saturating PGE2; inhibition, % at 25 µM;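 active means percent inhibition above 40 after rounding to a whole number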;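 further: rat C6 glioma host cells with rolipram phosphodiesterase inhibitor present; the protocol text gives 20 µM as final concentration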
* = called active by the depositor; nt = no result shown; ! = not active in a repeat.

SMILES	EP2 mod	hK5 inh	FXIa inh	FXIIa inh 1536	Thrombin inh	EP2 antag
CCn1c(COc2cccc3ccccc23)nnc1SCC(=O)Nc1cccc(Cl)c1C	40	nt	nt	nt	nt	0
Cc1cccc2cc(CN(Cc3ccccc3)C(=O)C3CC3)c3nnnn3c12	1	nt	nt	nt	nt	10
CC1(C)N=C(N)N=C(N)N1c1cccc(OCc2cccc(N)c2)c1	-2	nt	nt	nt	nt	54*
COC(C[C@H](O)C[C@@H](O)[C@H](C)OCc1ccccc1)OC	7	17	26	46*	-3	13
COc1ccc(CNc2nc3ccccc3n2CCN2CCOCC2)cc1OC	46	nt	nt	nt	nt	9
C=CCNC(=S)NCc1cccs1	-15	nt	nt	nt	nt	9
CCOC(=O)N1CCN(C(=O)C2CCCN(S(=O)(=O)c3cc(C)ccc3OC)C2)CC1 (stereo not given)	11	40*	1	0	104*	14
O=C(CNC(=S)N(Cc1ccccc1)Cc1ccccc1F)NCc1ccccc1	20	-3	-2	12	-6	5
CCOC(=O)c1sc2ccc(S(=O)(=O)N3CCOCC3)cc2c1N	-27	56*	5	10	38	7
O=C(CNC(=S)N(Cc1ccccc1)Cc1ccccc1F)NCCc1ccccc1	23	18	11	41*	9	2
O=[N+]([O-])c1ccc2c(c1)c1ccccc1n2CCO	-25	23	24	50*	39	4
COc1ccc(Cl)cc1NC(=O)Nc1cn(C)nc1C	-15	57*	45*	21	6	9
Cc1ccc(C)n1-c1ccc(-c2nnc3n2CCCCC3)s1	28	-7	16	26	-1	59*
O=C1C=CC(=O)N1c1ccc(OC(F)F)cc1	-62	-5	5	0	-6	109*
COc1ccc(CNC(=O)C2CCCN(S(=O)(=O)c3cc(C)ccc3OC)C2)cc1 (stereo not given)	12	2	-5	-4	-10	4
CCOc1ccccc1NC(=O)CSc1nc2cc(OC)ccc2cc1CC	42	nt	nt	nt	nt	5
CCOC(=O)/C(C(=O)Nc1ccccc1Cl)=C1/NC(C)(C)Cc2ccccc21	36	5	4	17	0	7
Cc1ccc(C(=O)NNC(=S)NC(=O)COc2ccccc2)cc1	-55	-164	41*	25	11	36
COc1ccc(-c2c[n+](CC(=O)c3ccccc3)c3n2CCCCC3)cc1	-1	0	-1	4	-7	9
Cc1nc2sc3c(c2c2nnc(SCC(=O)c4ccc(F)cc4)n12)CCCC3	6	nt	nt	nt	nt	10
O=C1c2cccc3cccc(c23)C(=O)N1/N=C/c1ccc(O)cc1O	8	2	1	8	4	12
CC(=O)c1ccc(N2CCN(C(=O)c3cc(-c4ccc5c(c4)OCO5)nc4ccccc34)CC2)cc1	10	82*	-6	-7	0	14
CCCC(c1nnnn1Cc1ccccc1)N(Cc1cc2cccc(C)c2[nH]c1=O)C1CCCCC1 (stereo not given)	69*	nt	nt	nt	nt	8
O=C1c2ccccc2C(=O)N1/N=C/c1ccc(O)c(O)c1O	5	45*	23	31	11	5
CCOc1ccc2nc(NC(=O)COc3ccc(OC)cc3)sc2c1	-10	nt	nt	nt	nt	19
CCOc1ccc(S(=O)(=O)Nc2nc3ccccc3nc2-n2ccc(=NC(=O)c3cccs3)cc2)cc1	0	-5	5	13	3	45*
Nc1nc(-c2ccccc2)c(-c2ccccc2)o1	-29	-8	4	10	-4	7
